Drawing on ChEMBL document CHEMBL1157470, “Hydrolytic reactivity trends among potential prodrugs of the O2-glycosylated diazeniumdiolate family. Targeting nitric oxide to macrophages for antileishmanial activity” (J Med Chem, 2008), this text covers t1/2 and Activity for seven compounds.

Series [1] in a line: Chemical stability assessed as half life of hydrolysis in at pH 14. The note with it: 1.0 M NaOH. The class given is physicochemical. An outline of the steps:
(§1)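 Hydrolysis at 37 °C in 1.0 M NaOH, 0.1 M phosphate pH 7.4, or 0.05 M citrate pH 3.8–4.6, followed as first-order loss of the diazeniumdiolate UV absorbance at λmax. k from the ln(At − Ainf) versus time slope; Ainf was extrapolated when the reaction was incomplete. NaOH runs were followed in a thermostated diode-array cell.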

Series [2] is described as follows: Chemical stability assessed as half life of hydrolysis in 0.1 M phosphate buffer at pH 7.4. The class given is physicochemical. An outline of the steps: as §1
Series [3] in a line: Stability assessed as nitric oxide release in presence of human placenta N-acetyl-glucosaminidase measured per mole of glycoside in 0.1 M phosphate buffer at pH 7.4 at 0.16 mM […]. The series is classed as ADME. The note with it: pH 7.4, 160 µM. In short, it runs like this: (§2)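 37 °C in 0.1 M phosphate pH 7.4 with 0.05 mM DTPA. Jack bean N-acetylglucosaminidase at 0.11 units/mL or human placenta enzyme at 0.044 units/mL; substrate 0.10 or 0.16 mM initial. NO measured by chemiluminescence until evolution stopped, with the curve integrated per mole glycoside. Nitrite in the remaining solution measured by Griess. Enzyme activity verified with PNP-NAG.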
In general terms: Nitrite, measured by Griess reagent, commonly stands in for NO production.

Series [4] in a line: Stability assessed as nitric oxide release in presence of Jack bean N-acetyl-glucosaminidase measured per mole of glycoside in 0.1 M phosphate buffer at pH 7.4 at 0.16 mM […]. The class given is ADME. The note with it: pH 7.4, 160 µM. An outline of the steps: as §2
Series [5] in a line: Chemical stability assessed as half life of hydrolysis in 0.05 M citrate buffer at pH 4.6. The class given is physicochemical. In short, it runs like this: as §1
Series [6] can be described thus: Stability assessed as nitrite release in presence of Jack bean N-acetyl-glucosaminidase measured per mole of glycoside in 0.1 M phosphate buffer at pH 7.4 at 0.16 mM by Griess reagent assay. The series is classed as ADME. The following applies: pH 7.4, 160 µM. An outline of the steps:
as §2

Series [7] in a line: Stability in iNOS-deficient mouse peritoneal macrophages in RPMI medium assessed as increase in nitric oxide release at 0.25 mM after 24 hrs. The note with it: 250 µM.
The nature of series [8]: Stability assessed as nitrite release in presence of human placenta N-acetyl-glucosaminidase measured per mole of glycoside in 0.1 M phosphate buffer at pH 7.4 at 0.16 mM by Griess reagent assay. The class given is ADME. The note with it: pH 7.4, 160 µM. In short, it runs like this:
as §2

Series [9] can be described thus: Chemical stability assessed as half life of hydrolysis in 0.05 M citrate buffer at pH 3.8. The series is classed as physicochemical. In short, it runs like this: as §1
Series [10] is described as follows: Stability in iNOS deficient mouse macrophage assessed as increase in nitric oxide accumulation at 0.25 mM after 24 hrs. The class given is ADME, cell-based. The note with it: 250 µM. In short, it runs like this: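 Glycoside (0.25 mM initial) incubated 24 h at 37 °C in PBS, in RPMI with 2.5% fetal calf serum, or in that medium while culturing iNOS-deficient mouse peritoneal macrophages. Nitrite in supernatant measured by Griess. Triplicates, mean; one of two experiments.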

Series [11] can be described thus: Stability assessed as nitric oxide release in presence of Jack bean N-acetyl-glucosaminidase measured per mole of glycoside in 0.1 M phosphate buffer at pH 7.4 at 0.10 mM […]. The following applies: pH 7.4, 100 µM. The class given is ADME. An outline of the steps:
as §2

The nature of series [12]: Stability assessed as nitric oxide release in presence of human placenta N-acetyl-glucosaminidase measured per mole of glycoside in 0.1 M phosphate buffer at pH 7.4 at 0.10 mM […]. The series is classed as ADME. The following applies: pH 7.4, 100 µM. In short, it runs like this: as §2
Series [13] is described as follows: Stability assessed as nitrite release in presence of Jack bean N-acetyl-glucosaminidase measured per mole of glycoside in 0.1 M phosphate buffer at pH 7.4 at 0.10 mM by Griess reagent assay. The series is classed as ADME. The note with it: pH 7.4, 100 µM. In short, it runs like this: as §2
Series [14] is described as follows: Stability assessed as nitrite release in presence of human placenta N-acetyl-glucosaminidase measured per mole of glycoside in 0.1 M phosphate buffer at pH 7.4 at 0.10 mM by Griess reagent assay. The class given is ADME. The note with it: pH 7.4, 100 µM. An outline of the steps:
as §2

Series [15] in a line: Chemical stability assessed as half life of hydrolysis in 0.10 M phosphate buffer at pH 7.4. The class given is physicochemical. In short, it runs like this: as §1
A short description of series [16]: Chemical stability assessed as half life of hydrolysis in 0.05 M citrate buffer at pH 4.0. The class given is physicochemical. An outline of the steps: (§3)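 Half-lives at 37 °C across buffers from pH 4.0 to 14 (1.0, 0.10 and 0.0125 M NaOH; 0.05 M glycine/NaOH pH 10.0; 0.10 M phosphate pH 8.1 and 7.4; 0.05 M citrate pH 4.0). UV decay of the diazeniumdiolate chromophore at λmax. First-order k from the slope of ln(At − Ainf) versus time.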

A short description of series [17]: Chemical stability assessed as half life of hydrolysis in 0.10 M phosphate buffer at pH 8.1. The series is classed as physicochemical. In short, it runs like this:
as §3

Series [18] is described as follows: Chemical stability assessed as half life of hydrolysis in 0.0125 M sodium hydroxide buffer at pH 12.1. The class given is physicochemical. In short, it runs like this:
as §3

Series [19] is described as follows: Chemical stability assessed as half life of hydrolysis in 1.0 M sodium hydroxide buffer at pH 14.0. The class given is physicochemical. An outline of the steps:
as §3

Series [20] can be described thus: Chemical stability assessed as half life of hydrolysis in 0.5 M glycine/sodium hydroxide buffer at pH 10.0. The following applies: in the assay text read “0.05 M glycine” for “0.5 M glycine”. The class given is physicochemical. An outline of the steps: as §3
Series [21] in a line: Chemical stability assessed as half life of hydrolysis in 0.10 M sodium hydroxide buffer at pH 13.0. The class given is physicochemical. In short, it runs like this: as §3

With `CCN(CC)/[N+]([O-])=N/O[C@H]1O[C@H](CO)[C@@H](O)[C@H](O)[C@@H]1O`, the results for the t1/2 in [1] and in series [2] were 4.97 h and over 240 h, respectively.

Turning to `CC(=O)N[C@H]1[C@H](O/N=[N+](\[O-])N2CCCC2)O[C@H](CO)[C@@H](O)[C@@H]1O`, the Activity in series [3] came to 1.69 mol/mol; in [4], 1.72 mol/mol; in series [6] it was 0.12 mol/mol; in [7], 4; in series [8], 0.36 mol/mol. Also, the t1/2 in series [5] and in [2] was over 240 h throughout.

`CCN(CC)/[N+]([O-])=N/O[C@@H]1O[C@H](CO)[C@@H](O)[C@H](O)[C@H]1O`: the t1/2 in [1] is 0.035 h; in [5], over 240 h.

`CCN(CC)/[N+]([O-])=N/O[C@H]1C[C@@H](O)[C@H](O)[C@@H](CO)O1`: the t1/2 was 0.383 h in series [1], 28.8 h in series [9] and 12 h in [2].

For the compound `CCN(CC)/[N+]([O-])=N/O[C@@H]1O[C@@H](C)[C@@H](O)[C@@H](O)[C@@H]1O`, the results for the t1/2 in series [1], in [5] and in series [2] were 0.067 h, over 240 h and over 240 h, respectively.

Turning to `CCN(CC)/[N+]([O-])=N/O[C@@H]1O[C@H](CO)[C@@H](O)[C@H](O)[C@H]1NC(C)=O`, the t1/2 in series [1] was 0.85 h; in [5] it was 17 h; in series [2] it was 12 h. In addition, the Activity in [10] was found to be 2; in series [11], 1.26 mol/mol; in series [12] it was 1.73 mol/mol; in [13], 0.05 mol/mol; in series [14] it was 0.24 mol/mol.

As for `CCN(CC)/[N+]([O-])=N\OC1CCCCO1` (configuration not stated), the t1/2 is 3.1 min in [15]; 3.2 min in series [16]; 3.5 min in series [17]; 3.5 min in series [18]; 2.5 min in series [19]; 2.9 min in [20]. For the same compound, in series [21], the t1/2 came out at 2.7 min.
